Data as given in publication PMC5743405 (International Journal of Oncology, 2017).
Read-outs that look alike come from different tables or passages of the source.

Columns and labels:
[1] = tested on: CALCR-RAMP2; assay: PathHunter β-arrestin; assay type: cell-based; details: agonist mode, 6 μM
Procedure, shortened: (§1)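 β-Arrestin recruitment assay: the enzyme acceptor is fused to β-arrestin and the ED fragment to the GPCR. Recruitment restores β-galactosidase, read by chemiluminescence. % activity = 100% × (test − vehicle)/(max control ligand − vehicle). % inhibition = 100% × (1 − (test − vehicle)/(EC80 control − vehicle)). An agonist hit needs >30% activity and RLU > baseline + 3×SD. An antagonist hit needs >35% inhibition and RLU < EC80 RLU − 3×SD.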

[2] = tested on: CCR10; assay: PathHunter β-arrestin; assay type: cell-based; details: antagonist mode, 6 μM
Procedure, shortened: as §1

[3] = tested on: CHRM2; assay: PathHunter β-arrestin; assay type: cell-based; details: 6 μM
Procedure, shortened: (§2)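 Engineered cells express the receptor fused to one β-galactosidase fragment (ED) and β-arrestin fused to the complementing fragment (EA). Receptor activation recruits β-arrestin, which restores enzyme activity, and this is read by chemiluminescence (RLU). Agonist % activity is 100% × (test − vehicle)/(maximal control ligand − vehicle). Antagonist mode is challenged with an EC80 control agonist, and % inhibition is 100% × (1 − (test − vehicle)/(EC80 − vehicle)). Hits require >30% activity or >35% inhibition, plus a 3×SD RLU margin.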

[4] = tested on: CNR2; assay: PathHunter β-arrestin; assay type: cell-based; details: 6 μM
Procedure, shortened: as §2

[5] = tested on: CRTH2; assay: PathHunter β-arrestin; assay type: cell-based; details: antagonist mode, 6 μM
Procedure, shortened: as §2

[6] = tested on: CXCR1; assay: PathHunter β-arrestin; assay type: cell-based; details: antagonist mode, 6 μM
Procedure, shortened: as §2

[7] = tested on: CXCR4; assay: PathHunter β-arrestin; assay type: cell-based; details: 6 μM
Procedure, shortened: as §2

[8] = tested on: CXCR7; assay: PathHunter β-arrestin; assay type: cell-based; details: antagonist mode, 6 μM
Procedure, shortened: as §2

[9] = tested on: DRD2L; assay: PathHunter β-arrestin; assay type: cell-based; details: antagonist mode, 6 μM
Procedure, shortened: as §2

[10] = tested on: DRD5; assay: PathHunter β-arrestin; assay type: cell-based; details: 6 μM
Procedure, shortened: as §2

[11] = tested on: EDG4; assay: PathHunter β-arrestin; assay type: cell-based; details: antagonist mode, 6 μM
Procedure, shortened: as §2

[12] = tested on: EDG5; assay: PathHunter β-arrestin; assay type: cell-based; details: 6 μM
Procedure, shortened: as §2

[13] = tested on: EDG7; assay: PathHunter β-arrestin; assay type: cell-based; details: antagonist mode, 6 μM
Procedure, shortened: as §2

[14] = tested on: GALR1; assay: PathHunter β-arrestin; assay type: cell-based; details: 6 μM
Procedure, shortened: as §2

[15] = tested on: GLP1R; assay: PathHunter β-arrestin; assay type: cell-based; details: antagonist mode, 6 μM
Procedure, shortened: (§3)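 Vendor-run (DiscoveRx) PathHunter enzyme fragment complementation. β-Arrestin carries the EA fragment and the receptor carries ED; recruitment restores β-gal activity, read by chemiluminescence (RLU). Agonist % activity = vehicle-subtracted RLU relative to max control ligand (gpcrMAX) or to vehicle (orphanMAX). Antagonist % inhibition = 100% × (1 − vehicle-subtracted sample RLU / vehicle-subtracted EC80 agonist control RLU).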

[16] = tested on: HRH3; assay: PathHunter β-arrestin; assay type: cell-based; details: 6 μM
Procedure, shortened: as §3

[17] = tested on: HRH4; assay: PathHunter β-arrestin; assay type: cell-based; details: antagonist mode, 6 μM
Procedure, shortened: as §3

[18] = tested on: HTR1A; assay: PathHunter β-arrestin; assay type: cell-based; details: antagonist mode, 6 μM
Procedure, shortened: as §3

[19] = tested on: HTR2C; assay: PathHunter β-arrestin; assay type: cell-based; details: 6 μM
Procedure, shortened: as §3

[20] = tested on: MC1R; assay: PathHunter β-arrestin; assay type: cell-based; details: 6 μM
Procedure, shortened: as §3

[21] = tested on: MC5R; assay: PathHunter β-arrestin; assay type: cell-based; details: 6 μM
Procedure, shortened: as §3

[22] = tested on: MCHR1; assay: PathHunter β-arrestin; assay type: cell-based; details: 6 μM
Procedure, shortened: as §3

[23] = tested on: NTSR1; assay: PathHunter β-arrestin; assay type: cell-based; details: antagonist mode, 6 μM
Procedure, shortened: (§4)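 GPCR-ED fusion and β-arrestin-EA fusion; arrestin recruitment restores β-galactosidase, read by chemiluminescence. Antagonist mode uses EC80 agonist challenge. % inhibition = 100 × (1 − (test − vehicle RLU)/(EC80 control − vehicle RLU)). Hit requires >35% inhibition and mean RLU below EC80 RLU − 3 × EC80 SD.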

[24] = tested on: OPRD1; assay: PathHunter β-arrestin; assay type: cell-based; details: antagonist mode, 6 μM
Procedure, shortened: as §4

[25] = tested on: P2RY6; assay: PathHunter β-arrestin; assay type: cell-based; details: antagonist mode, 6 μM
Procedure, shortened: as §4

[26] = tested on: PPYR1; assay: PathHunter β-arrestin; assay type: cell-based; details: antagonist mode, 6 μM
[27] = tested on: PROKR2; assay: PathHunter β-arrestin; assay type: cell-based; details: antagonist mode, 6 μM
[28] = tested on: PTGER4; assay: PathHunter β-arrestin; assay type: cell-based; details: 6 μM
Procedure, shortened: (§5)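 β-Arrestin recruitment to GPCR read by β-galactosidase fragment complementation and chemiluminescence. Agonist: % = 100 × (test − vehicle)/(max control ligand − vehicle), hit at >30% and RLU > baseline + 3 SD. Antagonist, against EC80 agonist: % inhibition = 100 × (1 − (test − vehicle)/(EC80 − vehicle)), hit at >35% and RLU < EC80 − 3 SD.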

[29] = tested on: TACR1; assay: PathHunter β-arrestin; assay type: cell-based; details: 6 μM
Procedure, shortened: as §5

[30] = tested on: TBXA2R; assay: PathHunter β-arrestin; assay type: cell-based; details: 6 μM
Procedure, shortened: as §5

[31] = tested on: nuclear receptor; assay: PathHunter NHR assays, nhrMAX panel, agonist mode; assay type: cell-based; details: summary of Table IV
Procedure, shortened: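 Enzyme fragment complementation: a ligand-activated NHR moves to the nucleus and recruits a steroid receptor co-activator peptide fusion, restoring β-galactosidase, read by chemiluminescence. Agonist interaction measured over 6 h. Hit requires >30% activity and mean RLU above baseline RLU + 3 × baseline SD.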

[32] = tested on: TLR5; assay: western blot, JJ012 cells; assay type: cell-based, human; details: vs untreated control, overnight incubation
[33] = tested on: TLR9; assay: western blot, JJ012 cells; assay type: cell-based, human; details: vs untreated control, overnight incubation
[34] = tested on: chondrosarcoma cell growth; details: cited from earlier work

## Proline rich polypeptide 1 [PRP-1]
[1]
  % Activity: 2%
[2]
  % Inhibition: −3%
[3]; agonist mode
  % Activity: 1%
[3]; antagonist mode
  % Inhibition: −6%
[4]; agonist mode
  % Activity: −2%
[4]; antagonist mode
  % Inhibition: 5%
[5]
  % Inhibition: −8%
[6]
  % Inhibition: −1%
[7]; agonist mode
  % Activity: 2%
[7]; antagonist mode
  % Inhibition: 2%
[8]
  % Inhibition: −2%
[9]
  % Inhibition: 2%
[10]; agonist mode
  % Activity: 1%
[10]; antagonist mode
  % Inhibition: −8%
[11]
  % Inhibition: 5%
[12]; agonist mode
  % Activity: 1%
[12]; antagonist mode
  % Inhibition: −8%
[13]
  % Inhibition: −3%
[14]; agonist mode
  % Activity: 1%
[14]; antagonist mode
  % Inhibition: −4%
[15]
  % Inhibition: −9%
[16]; agonist mode
  % Activity: 2%
[16]; antagonist mode
  % Inhibition: −6%
[17]
  % Inhibition: −9%
[18]
  % Inhibition: −5%
[19]; agonist mode
  % Activity: 1%
[19]; antagonist mode
  % Inhibition: −3%
[20]; agonist mode
  % Activity: −2%
[20]; antagonist mode
  % Inhibition: −2%
[21]; agonist mode
  % Activity: 2%
[21]; antagonist mode
  % Inhibition: −5%
[22]; agonist mode
  % Activity: 1%
[22]; antagonist mode
  % Inhibition: −4%
[23]
  % Inhibition: −1%
[24]
  % Inhibition: −2%
[25]
  % Inhibition: 3%
[26]
  % Inhibition: −4%
[27]
  % Inhibition: 8%
[28]; agonist mode
  % Activity: 1%
[28]; antagonist mode
  % Inhibition: 4%
[29]; agonist mode
  % Activity: 1%
[29]; antagonist mode
  % Inhibition: −2%
[30]; agonist mode
  % Activity: 1%
[30]; antagonist mode
  % Inhibition: −10%
[31]
  nuclear receptor agonism: neither that this peptide was agonist for orphan receptors (Table III) or agonist/antagonist for nuclear receptor
[32]
  protein expression: PRP-1 did not have any effect
[33]
  protein expression: no indication of PRP-1 effect
[34]; ref [4],[5]
  inhibition of chondrosarcoma cell growth: 80–90%
[34]; ref [4],[6]
  inhibition of chondrosarcoma cell growth: > 80%
